Our source for the IC50 values is ChEMBL document CHEMBL3243980, “Structural analogues of L-glutamic Acid gamma-(4-hydroxyanilide) and gamma-(3,4-dihydroxyanilde) as potential agents against melanoma” (1979).

pIC50: −log10 of the molar value.

The subject of this assay is B16. The experiment in a line: Cytotoxicity against mouse B16 cells after 48 hrs. To be noted: B16, 48 h, read-out: ID50 (the source's name). The assay is classed as functional. Summed up: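 Moderately pigmented B16 murine melanoma cells grown as monolayers in McCoy's 5A medium plus 10% fetal calf serum, in exponential growth at assay. Drug added 24 h after plating, incubation continued another 48 h. Four dose levels tested in triplicate, generally 0.1–1.0 mM (0.01–0.1 mM for one compound); ID50 reported as mM, SD within ±10% of mean.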
Turning to `N[C@@H](CCC(=O)Nc1ccc(O)cc1)C(=O)O`, the pIC50 was 4.00.
As for `N[C@@H](CCC(=O)Nc1cccc(O)c1)C(=O)O`, the pIC50 is 3.00.
`N[C@@H](CCC(=O)Nc1ccc(O)c(O)c1)C(=O)O`: the pIC50 was 3.57.
For `COc1ccc(NC(=O)CC[C@H](N)C(=O)O)cc1`, the pIC50 was below 3.00.
In the case of `N[C@@H](CCC(=O)Nc1ccc2c(c1)OCO2)C(=O)O` it was below 3.00; in that of `N[C@@H](CCC(=O)Nc1cc(O)ccc1O)C(=O)O`, 4.29; in that of `N[C@@H](CC(=O)Nc1ccc(O)cc1)C(=O)O`, 3.51.
On to `N[C@@H](CCC(=O)O)C(=O)Nc1ccc(O)cc1`, for which the pIC50 was below 3.00.
As to `NCCCC(=O)Nc1ccc(O)cc1`, the pIC50 is below 3.00.
In the case of `O=C(O)CCCC(=O)Nc1ccc(O)cc1` it was below 3.00; in that of `O=C(CCCC(=O)Nc1ccc(O)cc1)Nc1ccc(O)cc1`, below 3.00.
